Measured values reported in ChEMBL document CHEMBL4014298, “Discovery of a series of 8-(1-phenylpyrrolidin-2-yl)-6-carboxamide-2-morpholino-4H-chromen-4-one as PI3Kβ/δ inhibitors for the treatment of PTEN-deficient tumours” (Bioorg Med Chem Lett, 2017).
In brackets after ≈: the same amount, converted by molar mass. Activity calls are given as the source filed them. The rule behind the calls is not given here.

Key:
Mus musculus [1] = assay: In vivo inhibition of AKT phosphorylation at Ser473 in nude mouse xenografted with PTEN-deficient human PC3 cells at 100 mg/kg, po administered as single dose measured after 30 mins to 8 hrs; assay type: functional, organism-based
Summary of the method: (§1)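 Single oral dose (100 or 30 mg/kg) to nude mice carrying PTEN-deficient PC3 prostate xenografts; tumour AKT Ser473 phosphorylation measured at 30 min, 2 h and 8 h, with free plasma concentration determined at same time points.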

[2] = target: Phosphatidylinositol 4,5-bisphosphate 3-kinase catalytic subunit gamma isoform (Mus musculus, UniProt Q9JHG7); assay: Inhibition of PI3Kgamma in mouse RAW264 cells assessed as decrease in AKT phosphorylation at Ser473; assay type: cell-based
Chain of Phosphatidylinositol 4,5-bisphosphate 3-kinase catalytic subunit gamma isoform (Mus musculus, UniProt Q9JHG7) (Q9JHG7 whole entry, canonical isoform): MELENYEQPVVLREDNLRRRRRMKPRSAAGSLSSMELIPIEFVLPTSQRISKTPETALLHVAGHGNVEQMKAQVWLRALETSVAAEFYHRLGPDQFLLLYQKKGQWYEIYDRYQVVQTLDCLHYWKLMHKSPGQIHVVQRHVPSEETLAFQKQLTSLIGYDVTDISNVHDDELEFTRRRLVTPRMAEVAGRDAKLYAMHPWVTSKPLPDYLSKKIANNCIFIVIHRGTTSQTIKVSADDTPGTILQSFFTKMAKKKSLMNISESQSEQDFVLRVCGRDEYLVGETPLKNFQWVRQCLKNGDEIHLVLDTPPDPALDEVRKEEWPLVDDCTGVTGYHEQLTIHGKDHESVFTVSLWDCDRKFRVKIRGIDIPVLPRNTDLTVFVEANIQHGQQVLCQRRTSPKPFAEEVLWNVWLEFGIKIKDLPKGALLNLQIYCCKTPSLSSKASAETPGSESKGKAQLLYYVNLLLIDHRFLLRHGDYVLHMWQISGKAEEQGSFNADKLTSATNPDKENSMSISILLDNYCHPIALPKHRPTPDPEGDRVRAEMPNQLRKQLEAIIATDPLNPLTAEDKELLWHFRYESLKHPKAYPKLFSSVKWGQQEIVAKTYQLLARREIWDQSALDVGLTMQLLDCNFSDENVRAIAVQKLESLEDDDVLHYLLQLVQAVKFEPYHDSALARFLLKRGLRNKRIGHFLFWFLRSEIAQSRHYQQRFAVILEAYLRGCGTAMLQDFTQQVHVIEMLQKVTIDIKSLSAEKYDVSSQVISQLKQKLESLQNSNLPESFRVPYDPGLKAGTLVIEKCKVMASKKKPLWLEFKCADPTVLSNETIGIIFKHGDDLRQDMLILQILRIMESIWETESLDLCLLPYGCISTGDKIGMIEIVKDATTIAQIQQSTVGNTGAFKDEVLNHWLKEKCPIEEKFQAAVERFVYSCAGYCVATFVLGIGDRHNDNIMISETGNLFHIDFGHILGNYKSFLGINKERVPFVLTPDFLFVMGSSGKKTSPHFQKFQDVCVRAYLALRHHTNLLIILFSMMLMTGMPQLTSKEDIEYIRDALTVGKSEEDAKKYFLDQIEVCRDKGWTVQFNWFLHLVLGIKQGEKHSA
Summary of the method: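 Mouse monocytic RAW264 cells; inhibition of AKT Ser473 phosphorylation measured; single determination (n=1).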

[3] = target: T1, Phosphatidylinositol 4,5-bisphosphate 3-kinase catalytic subunit delta isoform (Homo sapiens, UniProt O00329); assay: Inhibition of recombinant human PI3Kdelta using PIP2 as substrate preincubated for 20 mins followed by substrate addition measured after 80 mins in presence of ATP by Kinase Glo luminescence assay
T1 sequence (O00329 whole entry): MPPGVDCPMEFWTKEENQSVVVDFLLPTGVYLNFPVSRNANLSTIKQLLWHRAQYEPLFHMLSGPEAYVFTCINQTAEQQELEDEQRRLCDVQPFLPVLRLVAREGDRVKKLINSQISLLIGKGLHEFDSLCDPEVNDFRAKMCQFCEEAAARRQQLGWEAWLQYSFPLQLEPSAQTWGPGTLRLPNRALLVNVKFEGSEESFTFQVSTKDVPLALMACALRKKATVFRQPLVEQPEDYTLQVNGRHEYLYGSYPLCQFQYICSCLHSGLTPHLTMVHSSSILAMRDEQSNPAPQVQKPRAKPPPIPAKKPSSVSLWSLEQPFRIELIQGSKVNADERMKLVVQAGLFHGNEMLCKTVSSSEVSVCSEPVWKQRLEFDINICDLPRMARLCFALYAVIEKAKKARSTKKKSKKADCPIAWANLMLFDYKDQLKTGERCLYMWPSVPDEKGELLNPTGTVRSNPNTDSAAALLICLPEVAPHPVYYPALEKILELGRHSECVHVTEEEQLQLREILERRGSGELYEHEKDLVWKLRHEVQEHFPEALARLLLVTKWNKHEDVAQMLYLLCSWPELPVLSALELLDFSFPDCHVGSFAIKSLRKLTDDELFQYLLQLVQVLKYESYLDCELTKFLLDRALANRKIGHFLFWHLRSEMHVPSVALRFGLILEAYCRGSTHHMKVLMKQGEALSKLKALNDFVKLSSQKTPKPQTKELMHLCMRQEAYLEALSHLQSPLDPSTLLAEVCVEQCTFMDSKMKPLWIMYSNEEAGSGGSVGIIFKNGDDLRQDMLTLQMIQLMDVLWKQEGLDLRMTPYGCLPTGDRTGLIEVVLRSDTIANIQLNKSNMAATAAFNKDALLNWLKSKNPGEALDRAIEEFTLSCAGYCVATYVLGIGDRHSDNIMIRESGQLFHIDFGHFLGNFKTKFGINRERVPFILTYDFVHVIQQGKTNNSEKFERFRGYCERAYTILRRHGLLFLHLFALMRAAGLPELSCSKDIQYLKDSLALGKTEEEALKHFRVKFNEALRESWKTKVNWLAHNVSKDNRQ

[4] = target: Phosphatidylinositol 3-kinase regulatory subunit alpha (Homo sapiens, UniProt P27986); assay: Inhibition of human PI3K p85alpha (1 to 724 residues) by ADP Glo HTS assay
Summary of the method: (§2)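 Lipid kinase selectivity assessed in a 15-kinase panel (Dundee University lipid kinase panel), IC50 determined.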

[5] = Volume of distribution at steady state in mouse blood at 5 umol/kg, iv or 30 umol/kg, po; assay type: ADME, organism-based; conditions: read-out: Vdss
[6] = target: T2, Phosphatidylinositol 4,5-bisphosphate 3-kinase catalytic subunit gamma isoform (Homo sapiens, UniProt P48736); assay: Inhibition of recombinant human PI3Kgamma using PIP2 as substrate preincubated for 20 mins followed by substrate addition measured after 80 mins in presence of ATP by Kinase Glo luminescence assay
T2 sequence (P48736 whole entry, canonical isoform): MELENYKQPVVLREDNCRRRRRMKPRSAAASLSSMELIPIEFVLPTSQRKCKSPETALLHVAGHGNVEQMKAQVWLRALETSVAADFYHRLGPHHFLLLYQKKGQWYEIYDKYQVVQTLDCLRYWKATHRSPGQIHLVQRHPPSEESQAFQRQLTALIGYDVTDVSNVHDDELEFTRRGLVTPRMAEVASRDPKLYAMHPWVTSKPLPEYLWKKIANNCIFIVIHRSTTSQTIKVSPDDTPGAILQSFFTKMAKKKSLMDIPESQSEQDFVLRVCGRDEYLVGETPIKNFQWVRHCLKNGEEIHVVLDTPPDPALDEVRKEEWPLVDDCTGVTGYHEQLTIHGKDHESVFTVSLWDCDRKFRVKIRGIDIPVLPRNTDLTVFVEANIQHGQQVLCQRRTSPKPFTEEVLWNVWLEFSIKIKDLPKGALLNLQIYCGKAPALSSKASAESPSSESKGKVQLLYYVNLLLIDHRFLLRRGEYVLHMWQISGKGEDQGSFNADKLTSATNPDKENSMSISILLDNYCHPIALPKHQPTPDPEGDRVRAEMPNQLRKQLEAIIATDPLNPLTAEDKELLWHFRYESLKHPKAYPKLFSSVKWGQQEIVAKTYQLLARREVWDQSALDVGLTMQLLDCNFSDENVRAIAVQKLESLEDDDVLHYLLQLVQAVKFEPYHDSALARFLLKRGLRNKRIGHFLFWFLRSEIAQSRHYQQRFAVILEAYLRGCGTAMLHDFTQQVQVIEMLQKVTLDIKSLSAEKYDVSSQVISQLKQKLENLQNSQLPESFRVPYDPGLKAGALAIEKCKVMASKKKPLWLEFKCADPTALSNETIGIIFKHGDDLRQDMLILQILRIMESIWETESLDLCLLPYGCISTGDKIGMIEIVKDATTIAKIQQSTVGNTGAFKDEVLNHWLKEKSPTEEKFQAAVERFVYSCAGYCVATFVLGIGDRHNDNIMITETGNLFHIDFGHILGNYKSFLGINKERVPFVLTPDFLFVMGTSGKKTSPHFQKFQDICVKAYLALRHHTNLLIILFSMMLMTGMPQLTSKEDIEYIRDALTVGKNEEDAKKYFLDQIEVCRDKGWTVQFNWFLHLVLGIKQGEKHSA
Summary of the method: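 Enzyme IC50 against PI3Kγ, single determination (n=1).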

Mus musculus [7] = assay: In vivo inhibition of AKT phosphorylation at Ser473 in nude mouse xenografted with PTEN-deficient human PC3 cells at 30 mg/kg, po administered as single dose measured after 30 mins to 8 hrs; assay type: functional, organism-based; summary of the method: as §1
Cytochrome P450 2C9 = Cytochrome P450 2C9 (Homo sapiens, UniProt P11712); assay: Inhibition of CYP2C9 (unknown origin); assay type: ADME
Chain of Cytochrome P450 2C9 (P11712 whole entry): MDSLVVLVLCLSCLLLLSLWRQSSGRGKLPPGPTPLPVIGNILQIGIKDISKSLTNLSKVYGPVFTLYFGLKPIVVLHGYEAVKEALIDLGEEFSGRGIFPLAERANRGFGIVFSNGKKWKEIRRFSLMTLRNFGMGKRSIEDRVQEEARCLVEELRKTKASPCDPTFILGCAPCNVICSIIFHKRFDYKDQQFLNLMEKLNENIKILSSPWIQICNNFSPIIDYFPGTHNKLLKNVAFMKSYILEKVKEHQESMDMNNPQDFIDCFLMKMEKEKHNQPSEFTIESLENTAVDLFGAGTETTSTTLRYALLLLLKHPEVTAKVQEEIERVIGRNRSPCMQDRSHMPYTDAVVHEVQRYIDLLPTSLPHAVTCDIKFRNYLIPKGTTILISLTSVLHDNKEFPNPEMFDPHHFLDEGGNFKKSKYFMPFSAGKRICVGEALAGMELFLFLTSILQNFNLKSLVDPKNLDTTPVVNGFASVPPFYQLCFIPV

[8] = Inhibition of PI3Kalpha mutant in human BT474 cells assessed as decrease in AKT phosphorylation at Thr308 after 2 hrs; assay type: cell-based; conditions: BT-474, 2 h
Cytochrome P450 3A4 = Cytochrome P450 3A4 (Homo sapiens, UniProt P08684); assay: Inhibition of CYP3A4 (unknown origin); assay type: ADME
Chain of Cytochrome P450 3A4 (P08684 whole entry): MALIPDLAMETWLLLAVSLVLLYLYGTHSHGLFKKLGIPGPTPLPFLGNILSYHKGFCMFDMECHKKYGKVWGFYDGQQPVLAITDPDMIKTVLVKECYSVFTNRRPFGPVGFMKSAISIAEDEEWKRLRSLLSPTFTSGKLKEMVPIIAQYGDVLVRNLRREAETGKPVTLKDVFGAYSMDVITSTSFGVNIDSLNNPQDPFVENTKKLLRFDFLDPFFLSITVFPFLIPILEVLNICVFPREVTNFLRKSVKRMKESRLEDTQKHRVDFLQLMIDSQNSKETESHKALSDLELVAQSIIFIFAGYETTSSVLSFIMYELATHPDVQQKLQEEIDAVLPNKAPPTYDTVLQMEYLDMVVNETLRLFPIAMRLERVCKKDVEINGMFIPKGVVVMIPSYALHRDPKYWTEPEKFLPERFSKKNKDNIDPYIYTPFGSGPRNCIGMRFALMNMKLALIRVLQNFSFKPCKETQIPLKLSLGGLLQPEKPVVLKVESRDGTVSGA

Cytochrome P450 2D6 = Cytochrome P450 2D6 (Homo sapiens, UniProt P10635); assay: Inhibition of CYP2D6 (unknown origin); assay type: ADME
Chain of Cytochrome P450 2D6 (P10635 whole entry): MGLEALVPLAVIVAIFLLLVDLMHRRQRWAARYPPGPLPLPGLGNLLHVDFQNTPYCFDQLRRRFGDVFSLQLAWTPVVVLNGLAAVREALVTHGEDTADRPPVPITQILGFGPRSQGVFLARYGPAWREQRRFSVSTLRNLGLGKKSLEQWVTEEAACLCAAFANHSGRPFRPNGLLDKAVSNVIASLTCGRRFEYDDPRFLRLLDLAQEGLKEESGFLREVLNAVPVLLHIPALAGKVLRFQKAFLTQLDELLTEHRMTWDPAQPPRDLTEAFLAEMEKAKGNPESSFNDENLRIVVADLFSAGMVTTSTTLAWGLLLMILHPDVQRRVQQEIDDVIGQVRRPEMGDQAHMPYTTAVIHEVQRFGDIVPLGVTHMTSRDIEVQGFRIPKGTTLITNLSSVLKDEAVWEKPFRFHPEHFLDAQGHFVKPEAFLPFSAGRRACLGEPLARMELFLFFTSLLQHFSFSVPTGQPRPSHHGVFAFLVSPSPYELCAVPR

[9] = AUC in mouse at 30 umol/kg, po; assay type: ADME; conditions: in vivo
[10] = target: T2, Phosphatidylinositol 4,5-bisphosphate 3-kinase catalytic subunit gamma isoform; assay: Inhibition of human PI3Kgamma (2 to 1102 residues) by ADP Glo HTS assay; summary of the method: as §2
[11] = Solubility of the compound in aqueous buffer at pH 6.5; assay type: physicochemical
Summary of the method: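 Solubility from crystalline solid in aqueous buffer, pH 6.5, µg/mL.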

[12] = target: MAP/microtubule affinity-regulating kinase 4 (Homo sapiens) (UniProt Q96L34); assay: Inhibition of human MARK4 (2 to 752 residues) at 1 uM after 5 mins in presence of [33P]ATP by filter binding assay relative to control
[13] = Oral bioavailability in dog blood at 10 umol/kg; assay type: ADME, organism-based, Canis lupus familiaris
PC-3 [14] = assay: Antitumor activity against PTEN-deficient human PC3 cells xenografted in nude mouse assessed as tumor growth inhibition at 50 mg/kg, po bid relative to control; assay type: functional; conditions: PC-3, po, read-out: TGI
Summary of the method: (§3)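 Nude mice bearing PTEN-deficient PC3 prostate tumour xenografts; compound given orally twice daily (b.i.d.) at 100 or 50 mg/kg over chronic dosing; tumour growth inhibition versus control determined at end of study.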

[15] = target: Phosphatidylinositol 4-kinase beta (Homo sapiens, UniProt Q9UBF8); assay: Inhibition of human PIK4Cbeta (1 to 801 residues) by ADP Glo HTS assay; summary of the method: as §2
[16] = Intrinsic clearance in human hepatocytes assessed per million cells; assay type: ADME, cell-based, Hepatocyte; conditions: read-out: CLH
PC-3 [17] = assay: Antitumor activity against PTEN-deficient human PC3 cells xenografted in nude mouse assessed as tumor growth inhibition at 100 mg/kg, po bid relative to control; assay type: functional; conditions: PC-3, po, read-out: TGI; summary of the method: as §3
[18] = target: Phosphatidylinositol 4,5-bisphosphate 3-kinase catalytic subunit alpha isoform (Homo sapiens, UniProt P42336, E542K); assay: Inhibition of human PI3Kalpha (2 to 1068 residues)/p85 (1 to 724 residues) E542K mutant by ADP Glo HTS assay; summary of the method: as §2
Chain of Phosphatidylinositol 4,5-bisphosphate 3-kinase catalytic subunit alpha isoform (P42336 whole entry E542K, the tested form may be a part, canonical isoform): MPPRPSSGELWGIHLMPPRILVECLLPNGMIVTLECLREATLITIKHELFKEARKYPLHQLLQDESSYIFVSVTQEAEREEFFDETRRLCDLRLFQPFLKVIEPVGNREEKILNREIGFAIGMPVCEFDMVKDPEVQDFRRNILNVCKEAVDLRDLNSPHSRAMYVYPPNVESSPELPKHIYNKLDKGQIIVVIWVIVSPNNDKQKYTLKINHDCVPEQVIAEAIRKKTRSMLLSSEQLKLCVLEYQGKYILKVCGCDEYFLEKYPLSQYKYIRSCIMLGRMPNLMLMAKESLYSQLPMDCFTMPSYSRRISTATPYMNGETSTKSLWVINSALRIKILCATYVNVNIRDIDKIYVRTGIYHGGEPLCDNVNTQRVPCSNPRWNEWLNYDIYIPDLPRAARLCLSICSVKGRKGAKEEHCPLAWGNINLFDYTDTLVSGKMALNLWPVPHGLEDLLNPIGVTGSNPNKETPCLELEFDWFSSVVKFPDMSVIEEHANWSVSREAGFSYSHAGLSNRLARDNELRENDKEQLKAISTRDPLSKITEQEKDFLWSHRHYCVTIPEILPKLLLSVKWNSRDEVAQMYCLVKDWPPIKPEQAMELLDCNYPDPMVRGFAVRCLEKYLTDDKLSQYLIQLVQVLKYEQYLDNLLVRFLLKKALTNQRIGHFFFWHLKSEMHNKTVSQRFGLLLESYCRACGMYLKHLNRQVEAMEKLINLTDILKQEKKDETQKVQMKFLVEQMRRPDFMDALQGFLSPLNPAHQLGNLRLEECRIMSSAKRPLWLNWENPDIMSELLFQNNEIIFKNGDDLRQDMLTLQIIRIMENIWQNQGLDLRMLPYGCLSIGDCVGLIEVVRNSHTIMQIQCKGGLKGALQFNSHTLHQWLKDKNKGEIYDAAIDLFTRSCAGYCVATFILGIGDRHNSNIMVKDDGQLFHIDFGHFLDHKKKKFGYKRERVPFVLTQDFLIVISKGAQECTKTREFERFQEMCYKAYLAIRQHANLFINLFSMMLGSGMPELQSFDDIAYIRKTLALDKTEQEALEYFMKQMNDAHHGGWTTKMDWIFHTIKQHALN

[19] = target: Phosphatidylinositol 3-kinase regulatory subunit beta (Homo sapiens, UniProt O00459); assay: Inhibition of human PI3K p85beta (1 to 724 residues) by ADP Glo HTS assay; summary of the method: as §2

IC50 [2]: 1.5 µM
IC50 [3]: 0.0086 µM
IC50 [4]: > 50 µM
Vd [5]: 1 L/kg
IC50 [6]: 0.19 µM
IC50 (Cytochrome P450 2C9): > 30 µM
IC50 [8]: 0.14 µM
IC50 (Cytochrome P450 3A4): > 30 µM
IC50 (Cytochrome P450 2D6): > 30 µM
AUC [9]: 2.8 µM·h
IC50 [10]: > 50 µM
solubility [11]: 230 µg/mL (≈ 438 µM)
inhibition [12]: 32%
bioavailability [13]: 29%
IC50 [15]: > 50 µM
hepatocyte CLint [16]: 2.7 to 5 µL/min/1e6 cells
IC50 [18]: > 50 µM
IC50 [19]: > 50 µM
Compound: O=C(c1cc([C@H]2CCCN2c2cc(F)cc(F)c2)c2oc(N3CCOCC3)cc(=O)c2c1)N1CCOCC1
inhibition (Mus musculus [1]): Active
inhibition (Mus musculus [7]): Active
inhibition in vivo at 50 mg/kg (PC-3 [14]): 71%
inhibition in vivo at 100 mg/kg (PC-3 [17]): 83%
